Measured values pooled from the literature.
Each line is one published result; the experiments were not run side by side.
Target: cGMP-dependent protein kinase 2 (PRKG2, Homo sapiens, UniProt Q13237)

`CN(C)c1ncnc(-c2ccc3nc(Nc4cc(CN5CCN(C(=O)CC(F)(F)F)CC5)ccn4)[nH]c3c2)c1Cl` has a remaining binding of 40% (cell-free assay; competition with immobilised ligand; 1 µM).
With `Cc1ccc(C(=O)Nc2ccc(CN3CCN(C)CC3)c(C(F)(F)F)c2)cc1C#Cc1cnc2cccnn12` the remaining activity was 82% (enzyme activity; inhibitor; 23.5 nM).
With `CCCS(=O)(=O)Nc1ccc(F)c(C(=O)c2c[nH]c3ncc(-c4ccc(Cl)cc4)cc23)c1F` the inhibition was under 10% (enzyme activity; inhibitor; 1 µM).
`C[C@H]1CCN(c2nccc(-c3cnn4ncccc34)n2)C1` gave a remaining binding of 80% (binding; 1 µM).
For `Nc1nc(Nc2ccc(S(N)(=O)=O)cc2)nn1C(=O)c1c(F)cccc1F`, the remaining signal was 92.2% (cell-free assay; 0.5 µM).
`Cn1cnc(Br)c1C1=CN(c2ncnc3[nH]cnc23)CCS1` gave an inhibition of 91.7% (enzyme activity; inhibitor; radiometric; 2 µM).
With `COc1cc2ncnc(Nc3ccc(Oc4ccccc4)c(C)c3C)c2cc1OC` the inhibition was 2% (enzyme activity; inhibitor; 1 µM).
With `Nc1ncnc2occ(-c3ccc(NC(=O)Nc4cc(C(F)(F)F)ccc4F)cc3)c12` the remaining signal was 76% (cell-free assay; inhibitor; 20 µM).
For `C#Cc1cccc(Nc2ncnc3cc(OCCOC)c(OCCOC)cc23)c1`, the remaining signal was 107% (cell-free assay; 0.5 µM).
`O=C(Nc1cccnn1)N1CCC(=Cc2cccc(Oc3ccc(C(F)(F)F)cn3)c2)CC1` gave a remaining binding of 100% (cell-free assay; competition with immobilised ligand; 1 µM).
For `N#CCCc1ccc2c(c1)-c1[nH]c3ccc([N+](=O)[O-])cc3c1CC(=O)N2`, the remaining signal was 93.9% (cell-free assay; 0.5 µM).
`CSc1cccnc1N1CCN(Cc2nc3ccccc3[nH]2)CC1` gave a remaining binding of 94% (cell-free assay; competition with immobilised ligand; 1 µM).
With `C=CC(=O)Nc1cc(Nc2nccc(Nc3cc(Cl)c(F)cc3C(C)(C)O)n2)c(OC)cc1N1CC[C@@H](N(C)C)C1` the inhibition was -8% (enzyme activity; inhibitor; 1 µM).
With `Cc1sc(C(=O)NC2COC2)cc1-n1cc(NC(=O)Nc2c(F)cccc2Cl)cn1` the remaining activity was 100% (enzyme activity; inhibitor; 10 µM).
With `Cc1ccc(C(=O)NCc2ccsc2)cc1C#Cc1cn(C(C)C)c2ncnc(N)c12` the activity vs control was 112% (enzyme activity; inhibitor; 1 µM).
`COc1cccc(CNC(=O)c2nc3scc(COCc4ccc(C(=O)O)cc4)c3c(=O)[nH]2)c1` gave a remaining binding of 100% (cell-free assay; competition with immobilised ligand; 1 µM).
For `CC(C)(C)c1nc(-c2cccc(NS(=O)(=O)c3c(F)cccc3F)c2F)c(-c2ccnc(N)n2)s1`, the remaining activity was 102% (enzyme activity; inhibitor; radiometric; 1 µM).
`N#CC1(c2ccccn2)CCN(Cc2cc(C(=O)N3CCCC3)c(=O)n3ccccc23)CC1` gave a remaining binding of 100% (cell-free assay; competition with immobilised ligand; 1 µM).
For `CN(C)C1CCN(CC#Cc2nn(C3CCCC3)c3nc(NCc4ccccc4)ncc23)C1` (stereo not shown), the inhibition was 5% (enzyme activity; inhibitor; FRET; 10 µM).
